Here are results for four compounds from ChEMBL document CHEMBL2146467, “Generation and exploration of new classes of antitubercular agents: The optimization of oxazolines, oxazoles, thiazolines, thiazoles to imidazo[1,2-a]pyridines and isomeric 5,6-fused scaffolds” (Bioorg Med Chem, 2012).

≈ marks a conversion by molar mass, not a printed value. A value given as a limit tells only on which side of the number the result lay.

Series [1] has as its system Mycobacterium tuberculosis. Kind of series: Antimycobacterial activity against Mycobacterium tuberculosis H37Rv ATCC 27294 culture in 7H12 media after 7 days by microplate alamar blue assay. Type of series: functional. The conditions noted are these: H37Rv ATCC 27294, 168 h. The procedure, abridged: (§1)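 Replicating Mtb H37Rv. The MIC is the concentration that inhibits growth of 90% of organisms. Media by line: GAS is glycerol-alanine-salts. GAST is iron-deficient glycerol-alanine-salts with Tween 80. 7H12 is 7H9 broth base with BSA, casein hydrolysate, catalase and palmitic acid. Values are reported in μM.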

Series [2] is described as follows: Chemical stability in simulated gastric fluid assessed as compound remaining at 50 uM after 15 mins by LC/MS analysis. The conditions noted are these: read-out: Stability. Type of series: physicochemical.
Series [3] relates to Mycobacterium tuberculosis. Kind of series: microbe, parasite or virus in culture. Type of series: functional. The conditions noted are these: H37Rv.
Series [4] can be described thus: Metabolic stability in Sprague-Dawley rat liver microsomes assessed as compound remaining at 20 uM after 15 mins by LC/MS analysis. Type of series: ADME, Microsome. The conditions noted are these: read-out: Stability. In general terms: Liver microsomes are vesicles of endoplasmic reticulum, rich in cytochrome P450 enzymes.
The test system of series [5] is Mycobacterium tuberculosis. Put plainly: Antimycobacterial activity against Mycobacterium tuberculosis H37Rv ATCC 27294 culture in GAS media after 7 days by microplate alamar blue assay. Type of series: functional. The conditions noted are these: H37Rv ATCC 27294, 168 h. The procedure, abridged:
as §1

For series [6], the system named is Mycobacterium tuberculosis. Kind of series: Antimycobacterial activity against isoniazid-,rifampin-,ethambutol-,kanamycin-,paraaminosalicylic acid-resistant Mycobacterium tuberculosis after 14 days. Type of series: functional. The conditions noted are these: 336 h.
In series [7] the test system is Mycobacterium tuberculosis. Put plainly: Antimycobacterial activity against drug-sensitive Mycobacterium tuberculosis isolate 2 after 14 days. Type of series: functional. The conditions noted are these: isolate 2, 336 h.
The test system of series [8] is Mycobacterium tuberculosis. Kind of series: Antimycobacterial activity against Mycobacterium tuberculosis H37Rv ATCC 27294 culture in GAST media after 7 days by microplate alamar blue assay. Type of series: functional. The conditions noted are these: H37Rv ATCC 27294, 168 h. In a few lines: as §1
For orientation: Alamar Blue is a resazurin reagent that responds to reducing activity.

Series [9] relates to Mycobacterium avium. Put plainly: Antimycobacterial activity against Mycobacterium avium. Type of series: functional.
For series [10], the system named is Vero. Kind of series: Cytotoxicity against african green monkey Vero cells after 72 hrs by CellTiter assay. Type of series: cell-based. The conditions noted are these: Chlorocebus sabaeus.
Series [11] concerns Mycobacterium kansasii. Put plainly: Antimycobacterial activity against Mycobacterium kansasii. Type of series: functional.
For series [12], the system named is Escherichia coli. Kind of series: Antibacterial activity against Escherichia coli. Type of series: functional.
Series [13] has as its system Staphylococcus aureus. Put plainly: Antibacterial activity against Staphylococcus aureus. Type of series: functional.
The subject of series [14] is Mycobacterium tuberculosis. Put plainly: Antimycobacterial activity against drug-sensitive Mycobacterium tuberculosis isolate 1 after 14 days. Type of series: functional. The conditions noted are these: isolate 1, 336 h.
The test system of series [15] is Mycobacterium tuberculosis. Put plainly: Antimycobacterial activity against isoniazid-,rifampin-,ethambutol-,pyrazinamide-,streptomycin-,kanamycin-,paraaminosalicylic acid-resistant Mycobacterium tuberculosis after 14 days. Type of series: functional. The conditions noted are these: 336 h.

`O=C(OCc1ccccc1)c1coc(-c2ccccc2)n1`: the MIC90 in series [1] was 3.9 µM (≈ 1.09 µg/mL); in series [3], 37 µM (≈ 10.3 µg/mL); in series [5], 5.7 µM (≈ 1.59 µg/mL); in series [6], 1.1 µM (≈ 0.307 µg/mL); in [7] it was 2.2 µM (≈ 0.614 µg/mL); in [8], 0.49 µM (≈ 0.137 µg/mL). Further, the remaining at 0.25 h, 50 µM in series [2] was 1.8%. In [4], the remaining at 0.25 h, 20 µM was 2.7%.
One may read the MIC as the least concentration at which growth counts as inhibited. Broadly, the IC50 is the concentration needed to halve the response being measured. As for `Cc1ccn2c(C(=O)NCc3ccccc3)c(C)nc2c1`, the MIC90 in series [1] stood at 2.3 µM (≈ 0.642 µg/mL); in series [3] it was 54 µM (≈ 15.1 µg/mL); in [5] it was 0.7 µM (≈ 0.196 µg/mL); in series [8], 2 µM (≈ 0.559 µg/mL). Also, the MIC in series [9] was 1.3 µM (≈ 0.363 µg/mL); in series [11], 1.3 µM (≈ 0.363 µg/mL); in [12] it was greater than 50 µM; in series [13], greater than 50 µM. Moreover, the remaining at 0.25 h, 50 µM in series [2] is 100%. In [10], this compound came in with a 50% inhibitory concentration (IC50) greater than 128 µM. Further, in series [4], the remaining at 0.25 h, 20 µM is 90%.
In the case of `Cc1ccn2c(C(=O)OCc3ccccc3)c(C)nc2c1`, the MIC90 in series [1] was less than 0.195 µM; in series [3], 34.8 µM (≈ 9.76 µg/mL); in series [14] it was less than 0.04 µM; in series [5] it was less than 0.195 µM; in series [15], less than 0.04 µM; in series [6] it was less than 0.04 µM. This compound also came in with an MIC90 in series [7] of less than 0.04 µM. The compound further came in with an IC50 in [10] greater than 50 µM.
Take `O=[N+]([O-])c1cn2c(n1)OC[C@@H](OCc1ccc(OC(F)(F)F)cc1)C2` [PRETOMANID]: the MIC90 in series [14] is 0.45 µM (≈ 0.162 µg/mL); in series [15], 0.45 µM (≈ 0.162 µg/mL); in series [6], 0.45 µM (≈ 0.162 µg/mL); in series [7], greater than 13.9 µM.
